# Shown are actives, neighbours in structure and some others; about 2.6% of the full set was active somewhere.
# T cruzi repl – inhibitors of intracellular T. cruzi growth, primary screen, luminescence, NIH3T3 host cells; T. cruzi beta-gal in NIH3T3, 90 h; inhibition, % (concentration not given with the values); hit rate 1.4% among 300,000;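 active = mean inhibition across valid replicates above about 55%, limit read from the data; inconclusive = mean below that limit but half or more replicates reach it; inactive = mean below it, under half of replicates reach it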;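 note: signal also drops with host cell toxicity which is not excluded here; 0% = plate median of DMSO wells and 100% = zero luminescence signal; higher percent means less beta-gal luminescence so fewer parasites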
#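 Assay system: NIH/3T3 host cells with β-galactosidase reporter T. cruzi; input: 5,000 host fibroblasts per well; compound: single 50 nL compound addition per well in DMSO; timing: ≥90 h infection period, 3 h prior cell attachment; measured by: GalScreen β-gal luminescence, detergent lysis, 60 min; evaluation: percent inhibition of parasite-derived β-gal signal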
# CHT block – inhibitors of human choline transporter CHT | B-score at 10 µM | hit rate 0.86% among 310,000 | High affinity choline transporter 1 (Homo sapiens), Q9GZV3 | CHT-expressing cells, membrane potential dye, choline response; hits give low values;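 active = B-score over 3 SD under the library average, and starting fluorescence ratio not unusually high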;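 note: choline stimulus applied at its EC90 after an EC20 pre-addition; B-score computed on integrated fluorescence ratio after choline addition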
# Target sequence (Q9GZV3 whole entry, looked up): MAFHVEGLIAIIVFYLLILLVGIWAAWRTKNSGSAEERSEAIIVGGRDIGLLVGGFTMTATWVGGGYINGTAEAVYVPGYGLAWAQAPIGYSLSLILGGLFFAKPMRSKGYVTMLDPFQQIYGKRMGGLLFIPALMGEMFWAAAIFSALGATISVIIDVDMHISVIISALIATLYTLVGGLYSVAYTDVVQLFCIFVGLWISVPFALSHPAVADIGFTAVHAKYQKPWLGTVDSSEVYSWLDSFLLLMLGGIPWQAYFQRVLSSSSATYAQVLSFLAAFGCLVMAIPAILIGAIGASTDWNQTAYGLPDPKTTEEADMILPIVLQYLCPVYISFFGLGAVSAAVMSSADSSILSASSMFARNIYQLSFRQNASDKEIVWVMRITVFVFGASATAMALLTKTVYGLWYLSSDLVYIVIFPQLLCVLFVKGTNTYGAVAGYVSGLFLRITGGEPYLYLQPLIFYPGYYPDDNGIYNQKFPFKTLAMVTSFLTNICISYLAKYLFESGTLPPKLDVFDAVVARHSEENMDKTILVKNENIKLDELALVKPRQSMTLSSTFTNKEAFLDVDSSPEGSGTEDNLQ
# PolyA inhibitor – polyadenylation inhibitors in yeast reporter cells, primary screen, luminescence, S. cerevisiae. hit rate 0.02% among 300,000. activity score, % at 12 µM. S. cerevisiae SKY197-pL101 polyadenylation reporter, beta-gal luminescence; efflux-impaired pdr1/pdr3 knockout yeast; score 100 = 6 SD above DMSO;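 active = lowest replicate activity score at least 50, where 100 means six control SD above control mean; inconclusive = lowest score under 50 but half or more replicates reach 50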;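 note: yeast exposed to compound for 9 h at 30 °C; higher score means more reporter readthrough which indicates perturbed polyadenylation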
# CHT PAM – CHT positive allosteric modulators, primary screen, cell-based, membrane potential dye, choline EC20 | High affinity choline transporter 1 (Homo sapiens), Q9GZV3 | CHT-expressing cells; hits give high values; LV-AA mutant CHT in HEK293 cells | B-score at 10 µM | hit rate 0.49% among 310,000 | AID 488977, 2010;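 active = initial fluorescence not abnormally high and integrated response B-score, plate-corrected, over 3 SD above library mean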
# CHT act confirm – CHT activators, confirmation, cell-based, membrane potential dye, duplicate; activation, % at 10 µM; hit rate 91% among 2,500; AID 504833, 2011; CHT-expressing cells, membrane potential dye fluorescence (FDSS); % of choline EC20–EC90 response window; HEK293 expressing CHT LV-AA mutant; choline added at its EC20; shares compounds with CHT PAM;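 active = primary screen active, with duplicate mean activation above negative control mean plus 3 SD, cut at about 11% in these data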
# HEK293 MP dye – membrane potential response in parental HEK293 cells, counter-screen for CHT activator project, cell-based, membrane potential dye. shares compounds with CHT PAM. ratio readout change at 10 µM, hits read low. membrane potential dye fluorescence (FDSS); measured after EC20 choline addition. hit rate 62% among 2,500;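 active = duplicate-averaged ratio beyond 3 SD from buffer wells, up or down, though filed actives are nearly all decreases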
# * hit, by the source's call; i = inactive; ? = inconclusive; · = no result shown.
SMILES,T cruzi repl,CHT block,PolyA inhibitor,CHT PAM,CHT act confirm,HEK293 MP dye
CCOc1cc2c(cc1OCC)-n1cccc1C(c1ccccc1OC)NC2 (stereo not drawn),18.5,i,-0.9,i,·,·
CN(C)c1cccc2c(C#N)ccc(N(C)C)c12,13.6,i,-4.8,7.77*,66.2*,-69.5*
COc1cc(/C=C/c2nc3ccccc3c(=O)n2-c2ccc(O)cc2)ccc1O,4.2,i,4.6,i,18.0*,i
CNC(=S)N(C)CCc1cc2c(c(OC)c1C=C1C(=O)NC(=O)NC1=O)OCO2,-5.3,i,3.2,7.31*,51.3*,-55.8*
COc1ccc(Cc2nccc3cc(OC)c(OC)cc23)cc1OC,6.3,i,16.6,8.64*,58.5*,-65.9*
C=C1C2C[C@@]3([C@@H]1O)[C@@H](C[C@@H]2O)[C@@]12C4[C@@H]3C[C@@H]1[C@@](C)(CC[C@@H]2O)CN4CC,·,i,·,i,·,·
O=[N+]([O-])c1ccc(N2CCCC2)c2ncccc12,20.8,i,-33.6,i,·,·
COc1ccc(C2NCc3ccc4c(c3-n3cccc32)OCO4)cc1O (stereo not drawn),-13.4,i,-4.8,11.2*,16.2*,i
O=C1CC2OCC=C3CN4CCC56c7cc([N+](=O)[O-])ccc7N1C5C2C3CC46 (stereo not drawn),2.9,i,7.9,i,50.5*,-50.2*
O=C(Cc1ccc(Cl)c(Cl)c1)NCC1(N2CCOCC2)CCCCC1,-5.3,i,-3.1,i,·,·
Cc1cccc(NP(=O)(Oc2ccccc2)Oc2ccccc2)c1C,-1.6,i,12.7,i,·,·
Cc1ccc(-c2cc(-c3ccccc3)cc(-c3ccccc3)[n+]2-c2ccc(C(=O)O)cc2)cc1,-9.3,i,16.5,i,·,·
CCCOC(=O)c1ccc(-[n+]2c(-c3ccccc3)cc(-c3ccccc3)cc2-c2ccccc2)cc1,55.4*,i,6.3,9.3*,17.7*,i
Clc1cccc(N2CCNCC2)n1,2.7,i,12.4,i,·,·
CCOC(=O)c1ccc2c(c1)n(Cc1ccccc1)c(C)[n+]2CC,-2.4,i,24.0,8.06*,46.8*,-50.9*
c1cc2n(c1)-c1c(ccc3c1OCO3)CNC2c1ccc2c(c1)OCO2 (stereo not drawn),18.7,i,-1.8,i,·,·
COc1ccc2[nH]c3c(c2c1)CCN=C3C,·,i,·,7.11*,46.8*,-45.5*
Cc1c(C(=O)Nc2ccccc2)c2cc(O)ccc2n1Cc1ccccc1,-2.7,i,-5.9,i,·,·
Cc1ccccc1NP(=O)(Oc1ccccc1F)Oc1ccccc1F,3.3,i,-7.0,6.29*,9.9*,i
CN1CCC(N(C)c2ccc(C(N)=O)cc2[N+](=O)[O-])CC1,5.9,i,-5.1,i,·,·
COc1cc2c(cc1OC)-c1c(OC)c(OC)cc3c1[C@H](C2)N(C)CC3,14.0,i,6.7,7.64*,43.6*,-72.8*
CC[n+]1c(SC)ccc2cc(OC)ccc21,-1.4,i,-3.0,i,63.6*,-58.9*
CCCc1c(C)nc(-c2ccc(C)cc2)nc1OC(=O)N(C)C,-7.6,i,-10.1,i,·,·
CCNCCNc1ccc([N+](=O)[O-])c2cccnc12,53.7,i,10.1,6.31*,26.9*,-65.8*
COc1ccc2[nH]cc(CCN)c2c1,·,i,·,i,·,·
SMILES,T cruzi repl,CHT block,PolyA inhibitor,CHT PAM,CHT act confirm,HEK293 MP dye
C[n+]1c(-c2ccccc2)cc(CCCCc2cc(-c3ccccc3)[n+](C)c(-c3ccccc3)c2)cc1-c1ccccc1,·,i,·,6.81*,49.7*,-63.7*
COc1ccc(-n2c(/C=C/c3ccc(O)c(O)c3)nc3ccccc3c2=O)cc1,-6.2,i,11.9,i,·,·
CN1CCN(C(=O)O[C@H]2c3nccnc3C(=O)N2c2ccc(Cl)cn2)CC1,-6.0,i,-7.0,6.87*,83.8*,-44.3*
Cc1nonc1OCCNCCNc1ccc([N+](=O)[O-])c2cccnc12,47.6,i,-7.9,i,30.0*,-62.6*
CCOC(=O)C1(CCOc2ccccc2)CCN(C2Cc3ccccc3C2)CC1,35.5,i,-21.2,i,·,·
C=CCN=C(SCC(=O)c1ccc(Cl)cc1)c1c(O)n(C)c(=O)n(C)c1=O,-4.4,i,8.3,i,·,·
CN1CCN(C(=O)COc2ccc(Oc3ccccc3)cc2)CC1,?,i,6.2,i,·,·
CCc1nc2ccccc2c(=O)n1-c1ccccc1[N+](=O)[O-],-4.6,i,-1.4,i,·,·
COc1ccc(-n2c(SCCN(C)C)nc3ccccc3c2=O)cc1,14.3,i,18.3,i,36.5*,-42.3*
COc1ccc(CCNCc2ccc(C)s2)cc1OC,24.0,i,-1.2,i,·,·
CCC(=Nc1ccc2c(c1)CCC2)c1c(O)n(-c2ccc(OC)cc2)c(=O)[nH]c1=O,·,i,-3.6,i,·,·
COc1ccc2c(c1O)-c1c(OC)c(OC)cc3c1[C@H](C2)N(C)CC3,·,i,·,8.42*,56.4*,-66.1*
COc1c2c(cc3c1OCO3)CC[N+](C)=C2,-2.9,i,-5.0,9.22*,57.5*,-60.4*
CCN1C[C@@]2(COC)C3[C@@H](OC)[C@H]4[C@@H]1[C@@]3(C1C[C@@]3(O)[C@H](OC(=O)c5ccccc5)C1[C@]4(OC(C)=O)[C@@H](O)[C@H]3OC)[C@@H](OC)C[C@H]2O (stereo partly drawn),-20.1,i,-1.1,i,·,·
CC1CN(c2ccc([N+](=O)[O-])c3cccnc23)CC(C)N1 (stereo not drawn),9.6,i,0.0,i,47.9*,-83.6*
Cc1c(O)ccc(C(=O)CN2CC(C)OC(C)C2)c1O (stereo not drawn),-8.9,i,-13.5,i,·,·
Cc1cc(OCC(=O)N2CCC(C(=O)O)(c3ccccc3)CC2)c2c(C)c(C)c(=O)oc2c1,-4.4,i,0.7,i,·,·
O=C(CNC(=O)c1cccc(Cl)c1)Nc1ccc(Br)cc1C(=O)c1ccccc1,-5.5,i,13.7,7.73*,20.1*,i
NNC(N)=O,·,i,·,i,·,·
COc1ccc(-c2cc(-c3ccccc3)[n+](C)c(-c3ccccc3)c2)cc1,55.2*,i,11.0,i,34.9*,i
Cc1cc(N2CCNCC2)nc2ccccc12,8.8,i,-22.0,7.52*,59.5*,-65.3*
